In brackets after ≈: the same amount, converted by molar mass. Activity calls are given as the source filed them. The rule behind the calls is not given here.
Assays:
[1] = target: T1, L-cysteine:1D-myo-inositol 2-amino-2-deoxy-alpha-D-glucopyranoside ligase (Mycobacterium tuberculosis, UniProt P9WJM9); assay: Inhibition of Mycobacterium tuberculosis recombinant MshC assessed as production of Cys-GlcN-Ins from cysteine by HPLC based fluorescence assay
T1 sequence (P9WJM9 whole entry): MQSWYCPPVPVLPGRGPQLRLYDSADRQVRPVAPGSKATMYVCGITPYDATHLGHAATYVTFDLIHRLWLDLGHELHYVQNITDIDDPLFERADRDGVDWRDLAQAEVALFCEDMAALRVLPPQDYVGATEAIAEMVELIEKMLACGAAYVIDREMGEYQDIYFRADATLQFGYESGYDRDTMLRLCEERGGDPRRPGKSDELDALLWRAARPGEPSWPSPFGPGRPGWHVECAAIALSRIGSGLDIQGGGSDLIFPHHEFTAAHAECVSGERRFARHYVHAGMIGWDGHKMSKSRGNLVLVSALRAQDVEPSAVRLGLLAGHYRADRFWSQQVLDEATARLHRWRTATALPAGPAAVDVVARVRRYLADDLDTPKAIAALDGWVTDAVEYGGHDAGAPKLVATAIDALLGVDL

[2] = Antimycobacterial activity against mid-log phase of Mycobacterium tuberculosis Erdman ATCC 35801 after 7 days by 96 well plate assay; type: functional, Mycobacterium tuberculosis str. Erdman; details: ATCC 35801, 168 h
Vero = assay: Cytotoxicity against african green monkey Vero cells assessed as cell viability after 48 hrs by neutral red assay; type: cell-based; details: chlorocebus sabaeus
[3] = Antimycobacterial activity against mid-log phase of Mycobacterium tuberculosis Erdman ATCC 35801 assessed as reduction of viability at 50 to 75 uM after 7 days by 96 well plate assay relative to control; type: functional, Mycobacterium tuberculosis str. Erdman
[4] = test system: Mycobacterium tuberculosis str. Erdman; assay: Antimycobacterial activity against mid-log phase of Mycobacterium tuberculosis Erdman ATCC 35801 assessed as growth inhibition by measuring change on optical density at 600 nm at 30 to 50 uM after 7 days; type: functional
Summary of the method: (§1)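 Mid-log Erdman in 7H9 + ADS adjusted to OD600 0.08; 8 mL aliquots with 10–75 µM compound (from DMSO stock) in vented flasks, 7 d at 37 °C; duplicates with DMSO-matched control; growth read as 7-day change in OD600.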

[5] = Antimycobacterial activity against mid-log phase of Mycobacterium tuberculosis Erdman ATCC 35801 assessed as reduction of viability at 20 uM after 7 days by 96 well plate assay; type: functional, Mycobacterium tuberculosis str. Erdman
[6] = test system: Mycobacterium tuberculosis str. Erdman; assay: Antimycobacterial activity against mid-log phase of Mycobacterium tuberculosis Erdman ATCC 35801 assessed as growth inhibition after 7 days by 96 well plate assay; type: functional
[7] = test system: Mycobacterium tuberculosis str. Erdman; assay: Antimycobacterial activity against mid-log phase of Mycobacterium tuberculosis Erdman ATCC 35801 assessed as growth inhibition by measuring change on optical density at 600 nm after 7 days; type: functional; summary of the method: as §1
[8] = target: T2, L-cysteine:1D-myo-inositol 2-amino-2-deoxy-alpha-D-glucopyranoside ligase (Mycobacterium tuberculosis) (UniProt P9WJM9); assay: Inhibition of MshC in Mycobacterium tuberculosis Erdman ATCC 35801 assessed as reduction of Cys-GlcN-Ins accumulation at 10 to 80 uM after 7 days by HPLC based fluorescence assay; details: Mycobacterium tuberculosis str. Erdman
T2 sequence (whole entry): T1 sequence (P9WJM9 whole entry)

[9] = Antimycobacterial activity against non-replicating Mycobacterium tuberculosis Erdman ATCC 35801 nutrient starvation model assessed as reduction viability at 90 uM after 15 days by 96 well plate assay; type: functional, Mycobacterium tuberculosis str. Erdman
Summary of the method: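 Non-replicating Erdman from nutrient starvation in PBS + 0.05% Tween 80 for 6 weeks; compound dilutions then added and incubation continued 15 d; viable counts by plating serial dilutions on 7H9 agar with OADC; duplicate samples.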

[10] = test system: Mycobacterium tuberculosis; assay: Antimycobacterial activity against mid-log phase of Mycobacterium tuberculosis CDC1551 isolated from patient after 7 days by 96 well plate assay; type: functional; details: CDC1551, 168 h

SMILES	IC50 [1]	further results
CC1CCCN(CCCNC(=O)c2ccc3c(c2)N(Cc2ccccc2F)C(=O)c2ccccc2S3(=O)=O)C1 (configuration not stated)	800 µM	–
O=C(NCCCN1CCOCC1)c1ccc2c(c1)N(Cc1cccc(Cl)c1)C(=O)c1ccccc1S2	800 µM	–
CN(CCCNC(=O)c1ccc2c(c1)N(Cc1cccc(Cl)c1)C(=O)c1ccccc1S2)C1CCCCC1	280 µM	–
O=C(NCCCN1CCOCC1)c1ccc2c(c1)N(Cc1cccc(Cl)c1)C(=O)c1ccccc1S2(=O)=O	3000 µM	–
O=C(NCCCN1CCCC1)c1ccc2c(c1)N(Cc1cccc(Cl)c1)C(=O)c1ccccc1S2	130 µM	MIC95 [2]: 55 µM (≈ 27.8 µg/mL); cytotoxic concentration (Vero): 50 µM
O=C(NCC1CCCN1)c1ccc2c(c1)N(Cc1cccc(Cl)c1)C(=O)c1ccccc1S2(=O)=O (configuration not stated)	2500 µM	–
CN(CCCNC(=O)c1ccc2c(c1)N(Cc1ccccc1)C(=O)c1ccccc1S2(=O)=O)C1CCCCC1	500 µM	–
CN(CCCNC(=O)c1ccc2c(c1)N(Cc1ccc(Cl)cc1)C(=O)c1ccccc1S2(=O)=O)C1CCCCC1	330 µM	–
Cc1ccc(CN2C(=O)c3ccccc3S(=O)(=O)c3ccc(C(=O)NCCCN4CCCC4)cc32)c(C)c1	1400 µM	–
Cc1ccc(CN2C(=O)c3ccccc3S(=O)(=O)c3ccc(C(=O)NCCCN4CCOCC4)cc32)c(C)c1	> 3000 µM	–
O=C(NCCCN1CCOCC1)c1ccc2c(c1)N(Cc1cccc(Cl)c1)C(=O)c1ccccc1[S+]2[O-] (racemic)	500 µM	–
O=C(NCCCN1CCCC1)c1ccc2c(c1)N(Cc1cccc(Cl)c1)C(=O)c1ccccc1[S+]2[O-] (racemic)	100 µM	MIC95 [2]: 55 µM (≈ 28.7 µg/mL); cytotoxic concentration (Vero): 50 µM
CCCCN(C)CCCNC(=O)c1ccc2c(c1)N(Cc1cccc(Cl)c1)C(=O)c1ccccc1[S+]2[O-] (racemic)	110 µM	–
CN(CCCNC(=O)c1ccc2c(c1)N(Cc1cccc(Cl)c1)C(=O)c1ccccc1[S+]2[O-])C1CCCCC1 (racemic)	85 µM	Activity [3]: 97%; growth inhibition (GI) [4]: 50%; Activity [5]: 50%; growth inhibition (GI) [6]: Dose-dependent effect; growth inhibition (GI) [7]: Dose-dependent effect; MIC95 [2]: 28 µM (≈ 15.8 µg/mL); cytotoxic concentration (Vero): 50 µM; inhibition [8]: Active; Activity [9]: 99%
O=C(NCCCSC1CCCCC1)c1ccc2c(c1)N(Cc1cccc(Cl)c1)C(=O)c1ccccc1[S+]2[O-] (racemic)	≥ 1000 µM	–
CC1CC(C)CN(CCCNC(=O)c2ccc3c(c2)N(Cc2cccc(Cl)c2)C(=O)c2ccccc2[S+]3[O-])C1 (racemic)	500 µM	–
CCC1CCCCN1CCCNC(=O)c1ccc2c(c1)N(Cc1cccc(Cl)c1)C(=O)c1ccccc1[S+]2[O-] (racemic)	80 µM	MIC95 [10]: 32 µM (≈ 18.1 µg/mL); MIC95 [2]: 55 µM (≈ 31 µg/mL); cytotoxic concentration (Vero): 100 µM
CC1CCCN(CCCNC(=O)c2ccc3c(c2)N(Cc2cccc(Cl)c2)C(=O)c2ccccc2[S+]3[O-])C1 (racemic)	–	MIC95 [2]: 55 µM (≈ 30.3 µg/mL); cytotoxic concentration (Vero): 100 µM
O=C(NCCN1CCCCCC1)c1ccc2c(c1)N(Cc1cccc(Cl)c1)C(=O)c1ccccc1[S+]2[O-] (racemic)	100 µM	MIC95 [2]: 28 µM (≈ 15 µg/mL); cytotoxic concentration (Vero): 100 µM
CCCN(CCC)CCCNC(=O)c1ccc2c(c1)N(Cc1cccc(Cl)c1)C(=O)c1ccccc1[S+]2[O-] (racemic)	100 µM	–
CN(CCCNC(=O)c1ccc2c(c1)N(Cc1ccccc1)C(=O)c1ccccc1[S+]2[O-])C1CCCCC1 (racemic)	300 µM	–
CCN1C(=O)c2ccccc2[S+]([O-])c2ccc(C(=O)NCCCN3CCCCCC3)cc21 (racemic)	≥ 3000 µM	–
CN(C)CCCNC(=O)c1ccc2c(c1)N(Cc1ccc(Cl)cc1)C(=O)c1ccccc1[S+]2[O-] (racemic)	340 µM	–
CN(CCCNC(=O)c1ccc2c(c1)N(Cc1ccc(F)cc1)C(=O)c1ccccc1[S+]2[O-])C1CCCCC1 (racemic)	> 3000 µM	–
CC1CC(C)CN(CCCNC(=O)c2ccc3c(c2)N(Cc2ccccc2F)C(=O)c2ccccc2[S+]3[O-])C1 (racemic)	> 3000 µM	–
Cc1ccc(CN2C(=O)c3ccccc3[S+]([O-])c3ccc(C(=O)NCCCN(C)C4CCCCC4)cc32)c(C)c1 (racemic)	2000 µM	–
CCN(CC)CCCNC(=O)c1ccc2c(c1)N(Cc1ccc(C)cc1C)C(=O)c1ccccc1[S+]2[O-] (racemic)	> 3000 µM	–
CO[C@H]1/C=C/O[C@@]2(C)Oc3c(C)c(O)c4c(O)c(c(/C=N/N5CCN(C)CC5)c(O)c4c3C2=O)NC(=O)/C(C)=C\C=C\[C@H](C)[C@H](O)[C@@H](C)[C@@H](O)[C@@H](C)[C@H](OC(C)=O)[C@@H]1C [RIFAMPIN]	–	MIC95 [2]: 0.24 µM (≈ 0.198 µg/mL)

Reference: ChEMBL document CHEMBL1795211, “Evaluation of NTF1836 as an inhibitor of the mycothiol biosynthetic enzyme MshC in growing and non-replicating Mycobacterium tuberculosis” (Bioorg Med Chem, 2011)
